Test results published in ChEMBL document CHEMBL2406990, “Guanidine alkaloids from Plumbago zeylanica” (J Nat Prod, 2013).

What was measured:
[1] = test system: MDA-MB-231; test: Cytotoxicity against human MDA-MB-231 cells after 72 hrs by SRB assay; assay type: functional, cell-based; settings: MDA-MB-231, 72 h
Method in brief: (§1)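 Cells seeded and left 24 h, then exposed to serial dilutions of compound (top concentration 100 μM). Incubation 72 h at 37 °C in humidified 5% CO2. Fixed with 10% trichloroacetic acid (4 °C, 1 h), water-washed, dried, stained 15 min with 0.4% SRB in 1% acetic acid. Unbound dye removed with 1% acetic acid, bound dye taken up in 10 mM Tris base, A510 read. Triplicate, IC50.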

[2] = test system: PANC-1; test: Cytotoxicity against human PANC1 cells after 72 hrs by SRB assay; assay type: functional, cell-based; settings: PANC-1, 72 h; method in brief: as §1

CC(C)=C[C@@H]1C[C@@H](C(=O)O)[C@@H]2CN(CC(O)CCO[C@H]3OC[C@@H](O)[C@H](O)[C@H]3O)C(=N)N12 (stereo partly drawn)
IC50 [1]: > 10 µM
IC50 [2]: > 10 µM

CC1=C[C@@H](C[C@@H](C(=O)O)[C@@H]2CN(CC(O)CCO[C@H]3OC[C@@H](O)[C@H](O)[C@H]3O)C(=N)N2)OC1=O (stereo partly drawn)
IC50 [1]: > 10 µM
IC50 [2]: > 10 µM

CC(C)(O)CCC[C@@H](C(=O)O)[C@@H]1CNC(=N)N1
IC50 [1]: > 10 µM
IC50 [2]: > 10 µM

CC(C)=CCC[C@@H](C(=O)O)[C@@H]1CNC(=N)N1
IC50 [1]: > 10 µM
IC50 [2]: > 10 µM

C/C(=C\CC[C@@H](C(=O)O)[C@@H]1CNC(=N)N1)CO
IC50 [1]: > 10 µM
IC50 [2]: > 10 µM

CC(C)=C[C@@H]1C[C@@H](C(=O)O)[C@@H]2CNC(=N)N12
IC50 [1]: > 10 µM
IC50 [2]: > 10 µM

CC1=C[C@@H](C[C@@H](C(=O)O)[C@@H]2CNC(=N)N2)OC1=O
IC50 [1]: > 10 µM
IC50 [2]: > 10 µM

CC(C)=CCC[C@@H](C(=O)O)[C@@H]1CN(CC(O)CCO)C(=N)N1 (stereo partly drawn)
IC50 [1]: > 10 µM
IC50 [2]: > 10 µM

C/C(=C\CC[C@@H](C(=O)O)[C@@H]1CN(CC(O)CCO)C(=N)N1)CO (stereo partly drawn)
IC50 [1]: > 10 µM
IC50 [2]: > 10 µM

CC(C)=C[C@@H]1C[C@@H](C(=O)O)[C@@H]2CN(CC(O)CCO)C(=N)N12 (stereo partly drawn)
IC50 [1]: > 10 µM
IC50 [2]: > 10 µM

CC1=C[C@@H](C[C@@H](C(=O)O)[C@@H]2CN(CC(O)CCO)C(=N)N2)OC1=O (stereo partly drawn)
IC50 [1]: > 10 µM
IC50 [2]: > 10 µM

CC(C)=CCC[C@@H](C(=O)O)[C@@H]1CN(CC(O)CCO[C@H]2OC[C@@H](O)[C@H](O)[C@H]2O)C(=N)N1 (stereo partly drawn)
IC50 [1]: > 10 µM
IC50 [2]: > 10 µM

C/C(=C\CC[C@@H](C(=O)O)[C@@H]1CN(CC(O)CCO[C@H]2OC[C@@H](O)[C@H](O)[C@H]2O)C(=N)N1)CO (stereo partly drawn)
IC50 [1]: > 10 µM
IC50 [2]: > 10 µM

CC(=O)O[C@H]1C(=O)[C@@]2(C)[C@H]([C@H](OC(=O)c3ccccc3)[C@]3(O)C[C@H](OC(=O)[C@H](O)[C@@H](NC(=O)c4ccccc4)c4ccccc4)C(C)=C1C3(C)C)[C@]1(OC(C)=O)CO[C@@H]1C[C@@H]2O [PACLITAXEL]
IC50 [1]: < 1 µM
IC50 [2]: < 1 µM
